# HCT116 PTEN-null: PTEN-deleted cell growth suppression. AID 827. HCT116 PTEN-null viability, CellTiter-Glo, 60 h; hits give low values. viability, % at 10 µM. hit rate 1.2% among 140,000;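 active = viability at or below a set limit, 4 SD under the median of all tested compounds, cut at about 3.7% in these data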;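 note: PTEN knockout HCT116 line with beta catenin targeted HCT116 as companion control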
# HCT116 bCat-KO: beta-catenin-lacking colon tumor cell growth suppression | HCT116 beta-catenin knockout viability, CellTiter-Glo, 60 h; hits give low values | viability, % at 10 µM | hit rate 1.5% among 140,000 | AID 818;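 active = viability at or under a set limit, the compound median less 4 SD, cut at about 6% in these data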;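 note: 0% = Hyamine 1622 control at 20 µM and 100% = untreated cell control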
# H69AR growth 86K: blocks growth of human H69AR lung tumor cells. H69AR lung tumor viability, ATP luminescence, 72 h; hits give low values. hit rate 6% among 85,000. viability, % at 10 µM;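 active = viability at or below 40%; inactive = viability above 40%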;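 note: multidrug resistant small cell line overexpressing MRP-1 efflux transporter; 100% = mean luminescence of untreated control wells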
# HUVEC prolif 384: blocks proliferation of human endothelial cells; HUVEC proliferation, CellTiter-Glo luminescence, 72 h; hits give low values; viability, % at 10 µM (by protocol); hit rate 1.1% among 86,000; AID 648;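 active = viability at or below 30%; inactive = viability above 30%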;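 note: 100% = median luminescence of DMSO-only cell control wells on each plate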
# Lung fibro prol: blocks proliferation of human lung fibroblasts; AID 719; LL 47 human lung fibroblast viability, ATP luminescence; hits give low values; viability, % at 10 µM; hit rate 1.1% among 85,000;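 active = viability at or below 50% in the single dose screen; inactive = viability above 50%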;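 note: compound exposure lasted 72 h before the ATP readout; 100% = median luminescence of untreated cell-only wells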
#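 Material: human lung fibroblast line LL 47, low passage; Evaluation: viability percentage against median untreated-cell control; Buffer or medium: 15% FBS in IMEM; Incubation: 72 h compound exposure at 37 °C after overnight plating; Dosing: 0.1% DMSO in all compound wells; Measured by: CellTiter-Glo luminescence.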
# * hit, by the source's call; . = not tested or not shown; ! = not confirmed by another sample. Only a selection was taken, and hits are over-represented in it overall.
SMILES,HCT116 PTEN-null,HCT116 bCat-KO,H69AR growth 86K,HUVEC prolif 384,Lung fibro prol
CN(Cc1ccccc1F)c1nc(-c2cccs2)nc2ccccc12,80,73,.,.,.
CCCCOc1ncnc2c1[nH]c1ccc(OC)cc12,77,82,53,97,98
COCCNC(=O)CSc1nc2cc(OC)c(OC)cc2c(=O)n1Cc1ccco1,88,94,93,90,96
Cc1ccc(Cn2cnc3ccccc32)cc1C,67,60,.,.,.
CCCn1c(NC(=O)c2ccc(Br)cc2)nc2ccccc21,62,63,32*,74,66
CN1CCN(c2ccc(Cl)cc2NC(=O)c2nn(-c3ccccc3)c(=O)c3ccccc23)CC1,70,80,4.9*,82,97
CC1(C)C2CC=C(/C=N/NC(=O)c3ccc(O)cc3)C1C2 (centres undefined),91,95,.,.,.
COC(=O)c1cc(NS(=O)(=O)c2ccc(N3CCC(C)CC3)c([N+](=O)[O-])c2)cc(C(=O)OC)c1,86,90,.,.,.
c1ccc(-c2csc3ncnc(NCCN4CCOCC4)c23)cc1,68,70,54,79,81
C=CCOc1ccc(C(=O)CC)cc1OC,107,101,.,.,.
COc1cc(C(=O)O/N=C2/C=C(C)C(=O)C=C2C)cc(OC)c1OC,6,3.6*,.,.,.
CC1CN(C(=O)c2c(Br)cnn2C)CC(C)O1 (centres undefined),97,86,.,.,.
COc1cc(NS(=O)(=O)c2ccc(C)cc2)c2ncccc2c1,2.3*,3.6*,4.0*,19,9.1*
CCC/C=C(\CCC)C(NS(=O)(=O)c1cccc2cccnc12)c1ccc(C(=O)OC)cc1 (centres undefined),54,56,.,.,.
COc1cccc(-c2nnc3sc(C4CCCCC4)nn23)c1,18,18,55,68,86
CCOc1cccc2cc(-c3csc(NC(=O)CCC(=O)N4CCN(C)CC4)n3)c(=O)oc12,.,.,33*,78,66
COc1ccc(C2c3c(ncn(CCN4CCOCC4)c3=N)Oc3ccc4ccccc4c32)cc1OC (centres undefined),43,49,1.9*,71,89
O=C1C2C3C=CC(C3)C2C(=O)N1CC1CCCO1 (centres undefined),107,128,97,92,103
Cc1ccc(C(=O)NNC(=O)CCN2C(=O)C3CCCCC3C2=O)cc1 (centres undefined),98,100,.,.,.
Cc1cc2nc(Sc3c([N+](=O)[O-])nc(C)n3Cc3ccccc3)[nH]c2cc1C,2.8*,4.6*,.,.,.
Cc1cccc(N(C(=O)c2nsc(Cl)c2Cl)C(C(=O)NC2CCCC2)c2ccc(O)cc2)c1 (centres undefined),90,91,.,.,.
C=CCNC(=O)c1c(N)n(-c2ccc3c(c2)OCO3)c2nc3ccccc3nc12,38,65,13*,37,31*
COc1ccc(-n2cccc2C=O)cc1,99,96,.,.,.
O=c1[nH][nH]c(-c2ccccc2O)c1C(C[N+](=O)[O-])c1cccc(Cl)c1 (centres undefined),8,5.9*,.,.,.
CCCn1c(N)c(C(=O)CSc2nc3ccccc3n2CCC#N)c(=O)n(C)c1=O,100,98,88,74,93
SMILES,HCT116 PTEN-null,HCT116 bCat-KO,H69AR growth 86K,HUVEC prolif 384,Lung fibro prol
CC1(C)Cc2c(c(N3CCOCC3)nc3snc(N)c23)CO1,1.9*,1.9*,95,58,3.5*
O=C(OCC(=O)N1CCCc2ccccc21)c1cccc(S(=O)(=O)N2CCc3ccccc32)c1,86,93,.,.,.
C/C(CC(=O)Nc1ccc(F)cc1)=N\NC(=O)COc1ccccc1,104,94,.,.,.
COc1ccc(OC)c(NC(=O)C2CCCN(S(=O)(=O)c3c(C)noc3C)C2)c1 (centres undefined),88,95,79,94,102
N/C(=N\OC(=O)Oc1ccccc1)c1cccc([N+](=O)[O-])c1,97,98,.,.,.
COc1ccc(S(=O)(=O)N(C)C)cc1NS(=O)(=O)c1ccc(F)c(F)c1F,96,96,.,.,.
CC(=O)O[C@]1(C(C)=O)CC[C@H]2[C@@H]3C[C@H](C)C4=CC(=O)CC[C@]4(C)[C@H]3CC[C@@]21C,74,72,5.1*,102,91
COC(=O)COc1ccc(S(=O)(=O)NCCC2=CCCCC2)cc1Cl,92,103,99,10*,74
CC1(C)Cc2c(sc3[nH]c(=S)n(Cc4ccco4)c(=O)c23)CO1,70,69,30*,80,88
CCN(CC)C(=O)c1cccc2c1C(=O)c1ccccc1-2,97,94,92,104,96
CN1CC2=Cc3ccccc3OC23Oc2ccccc2C=C3C1,35,10,21*,31,78
COc1cccc(NC(=S)NC2CC(C)(C)NC(C)(C)C2)c1,95,84,.,.,.
CC1CCC(NC(=O)c2cc3c(=O)n(C)c4ccccc4c3n2C)CC1 (centres undefined),48,73,29*,68,88
CCOC(=O)c1ccc(NC(=O)CN2C(=O)C3C4C=CC(C4)C3C2=O)cc1 (centres undefined),108,107,35*,94,100
CCOC(=O)c1[nH]c2ccc(F)cc2c1NC(=O)CN1CCN(C/C=C/c2ccccc2)CC1,48,56,3.6*,2.6*,14*
Cc1cnc(NC(=O)c2sc3ccccc3c2Cl)s1,67,72,.,.,.
Cc1cc(NC(=O)CSc2nc(-c3ccco3)cc(C(F)(F)F)n2)n(-c2ccccc2)n1,26,26,.,.,.
COC(=O)NC(=C(Cl)Cl)S(=O)(=O)c1ccccc1,1.9*,2.6*,1.1*,55,34*
COc1ccc(/C=C2\CCc3ccccc3C2=O)cc1OC,8,7,.,.,.
Cc1nc2ccccn2c1-c1csc(NCc2ccco2)n1,70,64,78,98,91
CN(C)CCCN1c2ccccc2CCc2ccc(Cl)cc21,1.6*,1.7*,96,59,64
NC(=O)c1cc2cc(Cl)ccc2oc1=Nc1cccc(C(F)(F)F)c1,98,89,.,.,.
Cc1cc(N2CCCC2=O)cc(C)c1S(=O)(=O)NCCOc1ccc(C(C)(C)C)cc1,25,22,33*,79,96
Cc1ccc(C(=O)OCn2ncc(Cl)c(Cl)c2=O)cc1,1.2*,1.0*,.,.,.
CCC(C)NCC(=O)Nc1ccc(-c2nc3cc(NC(=O)CNC(C)CC)ccc3o2)cc1 (centres undefined),0.8*,0.6*,60,25*,2.9*
SMILES,HCT116 PTEN-null,HCT116 bCat-KO,H69AR growth 86K,HUVEC prolif 384,Lung fibro prol
CC(=O)c1c(C)nc2sc3c(=N)n(N)cnc3c2c1-c1ccc(Cl)cc1,59,43,.,.,.
N#CC1=C(SCC(=O)c2ccccc2)NC2=C(C(=O)CCC2)C1c1ccco1 (centres undefined),9,12,16*,44,64
COc1ccc(Cn2cc3c(-c4ccc(F)cc4)nnc-3c3cc(OC)c(OC)cc32)cc1,2.1*,1.8*,1.3*,2.3*,2.2*
Cc1ccn2c(-c3csc(NCc4ccccc4)n3)c(C)nc2c1,49,51,22*,63,85
COc1ccc(-c2cc(=O)[nH]c(NCc3ccccc3)n2)cc1,39,40,85,83,91
COc1ccc(N2CCN(CCCNC(=O)c3cc4sccc4n3C)CC2)cc1,69,68,30*,86,93
CC1CCCCN1CCNC(=O)c1cc2c(=O)n(C)c3ccccc3c2n1C (centres undefined),36,37,85,84,91
O=C(CSc1cccc(C(F)(F)F)c1)Nc1cc(S(=O)(=O)N2CCCC2)ccc1Cl,63,63,.,.,.
